Paper PMC4455950 (Journal of the American Chemical Society, 2008)
Entries after “also recorded” stand apart in the source; their conditions may differ. Like-named read-outs stand apart in the source and are kept apart here.

How the values were obtained:
[1] = target: T1, mCD1d:Ig fusion protein (dimeric CD1d) (Mus musculus, UniProt P11609); test: Competitive binding assay on microarray; details: for binding with CD1d stronger than α-GalCer: relative to α-GalCer
T1 sequence (P11609 22-305 limits assumed): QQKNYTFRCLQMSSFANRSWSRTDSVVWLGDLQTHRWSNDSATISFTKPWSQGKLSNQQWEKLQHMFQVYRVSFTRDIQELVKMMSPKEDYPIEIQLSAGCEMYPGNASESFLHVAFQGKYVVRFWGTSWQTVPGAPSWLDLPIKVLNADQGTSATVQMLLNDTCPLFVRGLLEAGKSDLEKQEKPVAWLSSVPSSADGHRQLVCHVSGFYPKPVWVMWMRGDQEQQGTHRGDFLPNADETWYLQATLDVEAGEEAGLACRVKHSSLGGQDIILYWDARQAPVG
T1 sequence (P01887 21-119 partner): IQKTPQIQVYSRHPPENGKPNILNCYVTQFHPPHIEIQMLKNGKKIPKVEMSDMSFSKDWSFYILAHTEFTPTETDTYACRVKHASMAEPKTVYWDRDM
In short: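 Glass slides carry a covalently attached amine-linked α-GalCer analogue printed at 100 μM. Test compound (400 to 0.1 μM, 1.0% DMSO) is preincubated with dimeric mCD1d:Ig (500 nM) for 5–8 h. Mixture goes on slides 1 h at room temperature, humidified. Detection uses precomplexed biotinylated rat anti-mCD1d (20 μg/mL) plus Cy3-streptavidin (10 μg/mL), 1 h, then a 595 nm scan. Ki is fitted to a competitive surface-binding equation.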

[2] = system: human Vα24+ NKT cell line cocultured with Hela cells transfected with human CD1d; test: Cytokine secretion assay using human NKT cell lines; format: cell-based; details: for IFN-γ secretion normalized to α-GalCer / IL-4 secretion normalized to α-GalCer: 10 ng/mL glycolipid, 24 h, ELISA, relative to α-GalCer = 1.00; for IFN-γ/IL-4 ratio: IFN-γ ratio/IL-4 ratio, normalized to α-GalCer
In short: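 Vα24+ NKT lines come from bead-isolated leukopak T cells. They were expanded 10 days on irradiated (3000 rads) CD14-derived immature DCs with 100 ng/mL α-GalCer and 10 IU/mL IL-2. Assay: 20 000 NKT cells plus 2 × 10^4 irradiated (10 000 rads) human CD1d-transfected HeLa cells, 10 ng/mL test compound, 24 h. Supernatant IFN-γ or IL-4 by ELISA, normalised to α-GalCer; triplicate, mean ± SD.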

CD1d [3] = details: read-out: dissociation constant from IEF; cited from earlier work
CD1d [4] = details: read-out: dissociation constant from ITC; cited from earlier work

| SMILES | binding with CD1d stronger than α-GalCer [1] | binding enhancement compared with parent compound 13 ([1]; relative to compound 13) | binding to CD1d (in words) [1] | Ki [1] [µM] | Ki versus KD,surf (fold) ([1]; solution Ki compared with KD,surf of surface α-GalCer) | IFN-γ secretion normalized to α-GalCer [2] | IL-4 secretion normalized to α-GalCer [2] | IFN-γ/IL-4 ratio [2] | IFN-γ production (in words) [2] | Kd (CD1d [3]) [µM] | Kd (CD1d [4]) [µM] |
| --- | --- | --- | --- | --- | --- | --- | --- | --- | --- | --- | --- |
| CCCCCCCCCCCCCC[C@@H](O)[C@@H](O)[C@H](CO[C@H]1O[C@H](CO)[C@H](O)[C@H](O)[C@H]1O)NC(=O)CCCCCCCc1ccc(OC)cc1 [Compound 19] | – | – | – | – | – | 2.25 ± 0.06 | 0.79 ± 0.06 | 2.85 ± 0.10 | highest IFN-γ cytokine production | – | – |
| CCCCCCCCCCCCCC[C@@H](O)[C@@H](O)[C@H](CO[C@H]1O[C@H](CO)[C@H](O)[C@H](O)[C@H]1O)NC(=O)CCCCCCCc1ccc(C(F)(F)F)cc1 [Compound 20] | – | – | – | – | – | 1.43 ± 0.07 | 0.76 ± 0.08 | 1.88 ± 0.08 | – | – | – |
| CCCCCCCCCCCCCC[C@@H](O)[C@@H](O)[C@H](CO[C@H]1O[C@H](CO)[C@H](O)[C@H](O)[C@H]1O)NC(=O)CCCCCCCCCCc1ccc(-c2ccccc2)cc1 [Compound 25] | – | – | lower binding activity | – | – | 0.33 ± 0.001 | 0.61 ± 0.06 | 0.55 ± 0.04 | less IFN-γ production | – | – |
| CCCCCCCCCCCCCCCCCCCCCCCCCC(=O)N[C@@H](CO[C@H]1O[C@H](CO)[C@H](O)[C@H](O)[C@H]1O)[C@H](O)[C@H](O)CCCCCCCCCCCCCC [α-GalCer, α-galactosylceramide, reference compound] | – | – | – | 16 ± 2.1 | 30–140 fold | 1.00 | 1.00 | 1.00 | – | 5.9 | 9.7 |

More lines, main results first:

| binding with CD1d stronger than α-GalCer [1] | binding enhancement compared with parent compound 13 ([1]; relative to compound 13) | binding to CD1d (in words) [1] | Ki [1] [µM] | Ki versus KD,surf (fold) ([1]; solution Ki compared with KD,surf of surface α-GalCer) | SMILES | IFN-γ secretion normalized to α-GalCer [2] | IL-4 secretion normalized to α-GalCer [2] | IFN-γ/IL-4 ratio [2] | IFN-γ production (in words) [2] | Kd (CD1d [3]) [µM] | Kd (CD1d [4]) [µM] |
| --- | --- | --- | --- | --- | --- | --- | --- | --- | --- | --- | --- |
| approximately 1 order of magnitude | – | – | – | – | CCCCCCCCCCCCCCC(O)C(O)C(COC1OC(CO)C(O)C(O)C1O)NC(=O)CCCCCCCc1ccccc1 (centres unmarked) [Compound 13] | 1.80 ± 0.15 | 0.87 ± 0.27 | 2.07 ± 0.26 | – | – | – |
| 2 order of magnitude | approximately 1 order of magnitude | – | – | – | CCCCCCCCCCCCCCC(O)C(O)C(COC1OC(CO)C(O)C(O)C1O)NC(=O)CCCCCCCc1ccc(F)cc1 (centres unmarked) [Compound 18] | 2.39 ± 0.13 | 0.80 ± 0.09 | 3.00 ± 0.16 | highest IFN-γ cytokine production; also recorded: highest IFN-γ secretion | – | – |
